Data: paper PMC9085298 (RSC Advances, 2018)
≈ marks a conversion by molar mass, not a printed value.

How the values were obtained:
[1] = system: Staphylococcus aureus (ATCC 29213); experiment: MIC80 by broth microdilution; format: cell-based; conditions: for MIC80: Staphylococcus aureus, ATCC29213, read-out: Bacteria MIC80 S. aureus (29213); for Bacteria MIC80 S. aureus (29213): concentration inhibiting growth ≥80% vs vehicle, 16–24 h, 35 °C
Procedure, shortened: (§1)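 CLSI broth microdilution in cation-adjusted Mueller–Hinton II broth with a 1.5-fold test-compound dilution series. Overnight culture adjusted to 5 × 10^5 CFU mL−1 final. Incubated 16–24 h at 35 °C ± 2 °C, then growth read by absorbance (OD600). MIC80 is the concentration giving ≥80% growth inhibition versus vehicle-treated cultures. Each value is the average of at least two independent determinations.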

[2] = system: Escherichia coli (ATCC 35218); experiment: MIC80 by broth microdilution; format: cell-based; conditions: for MIC80: Escherichia coli, ATCC35218, read-out: Bacteria MIC80 E. coli (35218)
Procedure, shortened: as §1

[3] = system: Acinetobacter baumannii (from a patient); experiment: MIC80 by broth microdilution; format: cell-based; conditions: for MIC80: Acinetobacter baumannii, read-out: Bacteria MIC80 A. baumannii (from a patient)
Procedure, shortened: as §1

[4] = system: Pseudomonas aeruginosa (ATCC 27853); experiment: MIC80 by broth microdilution; format: cell-based; conditions: concentration inhibiting growth ≥80% vs vehicle; 16–24 h, 35 °C
Procedure, shortened: as §1

[5] = Neutral red cytotoxicity assay; format: cell-based; conditions: human, HepDES19 cells (hepatoblastoma cells)
Procedure, shortened: (§2)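 HepDES19 cells seeded at 1.0 × 10^4/well in DMEM with 10% FBS, 1% penicillin/streptomycin, 1% nonessential amino acids and 1% glutamine. Test compound (1% DMSO final) added 48 h after plating, triplicate per concentration, and incubated 72 h. Viability measured by neutral red uptake. CC50 is 50% inhibition versus vehicle control, from a 4-variable slope fit of log-transformed data.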

[6] = MTS cytotoxicity assay; format: cell-based; conditions: human, HepDES19 cells (hepatoblastoma cells)
Procedure, shortened: (§3)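 HepDES19 cells seeded at 1.0 × 10^4/well in DMEM with 10% FBS, 1% penicillin/streptomycin, 1% nonessential amino acids and 1% glutamine. Test compound in medium (1% DMSO final) added 48 h after plating, triplicate per concentration. After 72 h, MTS added for 90 min; absorbance at 490 nm. CC50 is 50% viability loss versus untreated cells, from a variable-slope log[inhibitor]–response fit.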

[7] = system: C. neoformans var grubii, KN99 (serotype A, MATα); experiment: Inhibition of C. neoformans growth; format: cell-based, Cryptococcus neoformans
Procedure, shortened: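 Test compound 0.19–50 μM, 48 h at 35 °C, density read at OD650. Growth expressed as % of DMSO-only cells. MIC80 is the minimal concentration inhibiting 80% growth versus vehicle. Triplicates; average of ≥2 independent assays.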

[8] = system: HepDES19 cells; experiment: Neutral red cytotoxicity assay; format: cell-based; conditions: read-out: CC50 (neutral red); HepDES19 cells, 72 h, lysosomal function
Procedure, shortened: as §2

[9] = system: HepDES19 cells; experiment: MTS cytotoxicity assay; format: cell-based; conditions: read-out: CC50 (MTS); HepDES19 cells, 72 h, mitochondrial function
Procedure, shortened: as §3

[10] = concentration inhibiting growth ≥80% vs vehicle, 16–24 h, 35 °C

MIC80 [1] [µM] | Bacteria MIC80 S. aureus (29213) [1] [µM] | MIC80 [2] [µM] | Bacteria MIC80 E. coli (35218) [2, 10] [µM] | MIC80 [3] [µM] | Bacteria MIC80 A. baumannii (from a patient) [3, 10] [µM] | Bacteria MIC80 P. aeruginosa (27853) [4] [µM] | C. neoformans MIC80 ([7]; minimal concentration inhibiting 80% of growth, 48 h, 35 °C, YNB-02 + 1% DMSO) [µM] | Compound | CC50 at 72 h [5] [µM] | CC50 at 72 h [6] [µM] | fold increase in antibacterial activity against S. aureus ([1]; relative to natural product 2) [fold] | CC50 [8] [µM] | CC50 [9] [µM] | fold less activity against C. neoformans ([7]; relative to hydroxy tropolone 2) [fold]
> 100 | >100 | > 100 | >100 | > 100 | >100 | >100 |  | Cc1ccc(S(=O)(=O)Oc2cccc(C(C)C)cc2=O)cc1 [Compound 8, 6-(1-Methylethyl)-2-[[(4-methylphenyl)sulfonyl]oxy]-2,4,6-cycloheptatrien-1-one] | 31.8 | 33.6 |  |  |  | 
8.8 (≈ 2.8 µg/mL) |  | > 100 |  | > 100 |  |  |  | Cc1ccc(S(=O)(=O)Oc2cc(C(C)C)cccc2=O)cc1 [Compound 9, 4-(1-Methylethyl)-2-[[(4-methylphenyl)sulfonyl]oxy]-2,4,6-cycloheptatrien-1-one] | 19.5 | 34.2 | 8 |  |  | 
 | 16 |  |  |  |  |  | 24 | 7-Hydroxy-3-isopropylcyclohepta-2,4,5-triene-1-thione [Compound 11] |  |  |  | 30.4 | 64.2 | 
> 100 |  | > 100 |  | > 100 |  |  |  | CC(C)c1cccc(=S)c(O)c1 [Compound 10, 2-Hydroxy-4-isopropylcyclohepta-2,4,6-triene-1-thione] | 39.7 | 95 |  |  |  | > 2
